Reference: ChEMBL document CHEMBL1141286, “Benzochromenones from the marine crinoid Comantheria rotula inhibit hypoxia-inducible factor-1 (HIF-1) in cell-based reporter assays and differentially suppress the growth of certain tumor cell lines” (J Nat Prod, 2007)
pIC50: −log10 of the molar value. The source made the active and inactive calls. No cut-off for these calls is given here.

Columns and labels:
[1] = tested on: T47D; assay: Inhibition of 1,10-phenanthroline-induced VEGF protein secretion in human T47D cells at 10 uM after 16 hrs by ELISA; assay type: functional, cell-based
Method in brief: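 T47D cells stimulated with 1,10-phenanthroline, compound at 10 μM; secreted VEGF in conditioned media by ELISA, normalized to cell-lysate protein.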

[2] = tested on: CCRF-CEM; assay: Growth inhibition of human CCRF-CEM cells; assay type: functional
[3] = tested on: UO-31; assay: Growth inhibition of human UO31 cells; assay type: functional
[4] = tested on: HOP-62; assay: Growth inhibition of human HOP62 cells; assay type: functional
[5] = tested on: SK-MEL-5; assay: Growth inhibition of human SK-MEL5 cells; assay type: functional
[6] = tested on: SF-295; assay: Growth inhibition of human SF295 cells; assay type: functional
[7] = Inhibition of HIF1 activation in PC3 cells by TK-luciferase assay; assay type: cell-based; conditions: Homo sapiens, PC-3
Method in brief: (§1)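 HIF-1 reporter (pHRE-TK-Luc) assays in transfected PC-3 or T47D cells; HIF-1 induced by hypoxia or by the hypoxia mimetic 1,10-phenanthroline (10 μM); compounds at half-log concentrations; luciferase activity measured; IC50 from experiments in triplicate.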

[8] = tested on: NCI-H460; assay: Growth inhibition of human NCI-H460 cells; assay type: functional
[9] = tested on: NCI-H226; assay: Growth inhibition of human NCI-H226 cells; assay type: functional
[10] = tested on: SNB-75; assay: Growth inhibition of human SNB75 cells; assay type: functional
[11] = tested on: CAKI-1; assay: Growth inhibition of human CAKI1 cells; assay type: functional
[12] = tested on: COLO 205; assay: Growth inhibition of human COLO205 cells; assay type: functional
[13] = tested on: PC-3; assay: Growth inhibition of human PC3 cells; assay type: functional
[14] = tested on: HCC 2998; assay: Growth inhibition of human HCC2998 cells; assay type: functional
[15] = tested on: OVCAR-4; assay: Growth inhibition of human OVACAR4 cells; assay type: functional
[16] = tested on: MCF7; assay: Growth inhibition of human MCF7 cells; assay type: functional
[17] = tested on: SN12C; assay: Growth inhibition of human SN12C cells; assay type: functional
[18] = tested on: Hs-578T; assay: Growth inhibition of human HS578T cells; assay type: functional
[19] = tested on: SR; assay: Growth inhibition of human SR cells; assay type: functional
[20] = tested on: ACHN; assay: Growth inhibition of human ACHN cells; assay type: functional
[21] = tested on: SNB-19; assay: Growth inhibition of human SNB19 cells; assay type: functional
[22] = tested on: MOLT-4; assay: Growth inhibition of human MOLT4 cells; assay type: functional
[23] = tested on: TK-10; assay: Growth inhibition of human TK10 cells; assay type: functional
[24] = Inhibition of 1,10-phenanthroline-induced HIF1 activation in T47D cells by TK-luciferase assay; assay type: cell-based; conditions: Homo sapiens; method in brief: as §1
[25] = tested on: A498; assay: Growth inhibition of human A498 cells; assay type: functional
[26] = target: Hypoxia inducible factors; HIF-1-alpha, HIF-2-alpha (Homo sapiens, UniProt Q16665+Q99814); assay: Inhibition of HIF1 activation in human T47D cells by TK-luciferase assay; assay type: cell-based; method in brief: as §1
[27] = tested on: HCT-116; assay: Growth inhibition of human HCT116 cells; assay type: functional
[28] = tested on: Malme-3M; assay: Growth inhibition of human MALME-3M cells; assay type: functional
[29] = tested on: T47D; assay: Growth inhibition of human T47D cells; assay type: functional
[30] = tested on: UACC-257; assay: Growth inhibition of human UACC257 cells; assay type: functional
[31] = tested on: NCI-H522; assay: Growth inhibition of human NCI-H522 cells; assay type: functional
[32] = tested on: MDA-MB-435; assay: Growth inhibition of human MDA-MB-435 cells; assay type: functional
[33] = tested on: SF-268; assay: Growth inhibition of human SF268 cells; assay type: functional
[34] = tested on: KM12; assay: Growth inhibition of human KM12 cells; assay type: functional
[35] = tested on: HL-60; assay: Growth inhibition of human HL60 cells; assay type: functional
[36] = tested on: HT-29; assay: Growth inhibition of human HT29 cells; assay type: functional
[37] = tested on: SK-MEL-28; assay: Growth inhibition of human SK-MEL28 cells; assay type: functional
[38] = Growth inhibition of human OVACAR3 cells; assay type: functional
[39] = tested on: UACC-62; assay: Growth inhibition of human UACC62 cells; assay type: functional
[40] = tested on: RXF 393; assay: Growth inhibition of human RXF393 cells; assay type: functional
[41] = read-out: Log LC50 (the source's name) (converted)

## CCCc1cc(=O)c2c(OC)c3c(OC)cc(OC)cc3cc2o1
[1]
  Activity: inactive
[2]
  GI50: 58.9 µM
  LC50: > 100 µM
[2]; read-out: Log TGI (converted)
  TGI: 100 µM
[3]
  GI50: 42.7 µM
  LC50: > 100 µM
[3]; read-out: Log TGI (converted)
  TGI: > 100 µM
[4]
  GI50: 57.5 µM
[4]; [41]
  CC50: > 100 µM
[4]; read-out: Log TGI (converted)
  TGI: > 100 µM
[5]
  GI50: 45.7 µM
  LC50: > 100 µM
[5]; read-out: Log TGI (converted)
  TGI: > 100 µM
[6]
  GI50: 53.7 µM
  LC50: > 100 µM
[6]; read-out: Log TGI (converted)
  TGI: > 100 µM
[7]
  pIC50: < 5.00
[8]
  GI50: 85.1 µM
[8]; [41]
  CC50: > 100 µM
[8]; read-out: Log TGI (converted)
  TGI: > 100 µM
[9]
  GI50: > 100 µM
[9]; [41]
  CC50: > 100 µM
[9]; read-out: Log TGI (converted)
  TGI: > 100 µM
[10]
  GI50: 74.1 µM
  LC50: > 100 µM
[10]; read-out: Log TGI (converted)
  TGI: > 100 µM
[11]
  GI50: > 100 µM
  LC50: > 100 µM
[11]; read-out: Log TGI (converted)
  TGI: > 100 µM
[12]
  GI50: > 100 µM
[12]; [41]
  CC50: > 100 µM
[12]; read-out: Log TGI (converted)
  TGI: > 100 µM
[13]
  GI50: 51.3 µM
  LC50: > 100 µM
[13]; read-out: Log TGI (converted)
  TGI: > 100 µM
[14]
  GI50: > 100 µM
[14]; [41]
  CC50: > 100 µM
[14]; read-out: Log TGI (converted)
  TGI: > 100 µM
[15]
  GI50: 81.3 µM
  LC50: > 100 µM
[15]; read-out: Log TGI (converted)
  TGI: > 100 µM
[16]
  GI50: 93.3 µM
  LC50: > 100 µM
[16]; read-out: Log TGI (converted)
  TGI: > 100 µM
[17]
  GI50: > 100 µM
  LC50: > 100 µM
[17]; read-out: Log TGI (converted)
  TGI: > 100 µM
[18]
  GI50: 33.1 µM
  LC50: > 100 µM
[18]; read-out: Log TGI (converted)
  TGI: > 100 µM
[19]
  GI50: 39.8 µM
[19]; [41]
  CC50: > 100 µM
[19]; read-out: Log TGI (converted)
  TGI: > 100 µM
[20]
  GI50: > 100 µM
[20]; [41]
  CC50: > 100 µM
[20]; read-out: Log TGI (converted)
  TGI: > 100 µM
[21]
  GI50: > 100 µM
  LC50: > 100 µM
[21]; read-out: Log TGI (converted)
  TGI: > 100 µM
[22]
  GI50: > 100 µM
[22]; [41]
  CC50: > 100 µM
[22]; read-out: Log TGI (converted)
  TGI: 30.2 µM
[23]
  GI50: 37.2 µM
  LC50: > 100 µM
[23]; read-out: Log TGI (converted)
  TGI: > 100 µM
[24]
  pIC50: 5.70
[25]
  GI50: 3.47 µM
  LC50: > 100 µM
[25]; read-out: Log TGI (converted)
  TGI: > 100 µM
[26]
  IC50: 3.9 µM
[27]
  GI50: 42.7 µM
[27]; [41]
  CC50: 34.7 µM
[27]; read-out: Log TGI (converted)
  TGI: > 100 µM
[28]
  GI50: 83.2 µM
[28]; [41]
  CC50: > 100 µM
[28]; read-out: Log TGI (converted)
  TGI: > 100 µM
[29]
  GI50: 16.6 µM
  LC50: > 100 µM
[29]; read-out: Log TGI (converted)
  TGI: > 100 µM
[30]
  GI50: > 100 µM
  LC50: > 100 µM
[30]; read-out: Log TGI (converted)
  TGI: > 100 µM
[31]
  GI50: 32.4 µM
[31]; [41]
  CC50: > 100 µM
[31]; read-out: Log TGI (converted)
  TGI: > 100 µM
[32]
  GI50: 97.7 µM
  LC50: > 100 µM
[32]; read-out: Log TGI (converted)
  TGI: > 100 µM
[33]
  GI50: > 100 µM
  LC50: > 100 µM
[33]; read-out: Log TGI (converted)
  TGI: > 100 µM
[34]
  GI50: 87.1 µM
[34]; [41]
  CC50: > 100 µM
[34]; read-out: Log TGI (converted)
  TGI: > 100 µM
[35]
  GI50: 42.7 µM
  LC50: > 100 µM
[35]; read-out: Log TGI (converted)
  TGI: > 100 µM
[36]
  GI50: 26.3 µM
[36]; [41]
  CC50: > 100 µM
[36]; read-out: Log TGI (converted)
  TGI: > 100 µM
[37]
  GI50: > 100 µM
[37]; [41]
  CC50: > 100 µM
[37]; read-out: Log TGI (converted)
  TGI: > 100 µM
[38]
  GI50: 38.9 µM
[38]; [41]
  CC50: > 100 µM
[38]; read-out: Log TGI (converted)
  TGI: > 100 µM
[39]
  GI50: > 100 µM
  LC50 (lethal concentration, 50% cell kill): > 100 µM
[39]; read-out: Log TGI (converted)
  TGI: > 100 µM
[40]
  GI50: > 100 µM
  LC50: > 100 µM
[40]; read-out: Log TGI (converted)
  TGI: > 100 µM
